Experiments:
Cytochrome P450 2C9 [1] = biological target: T1, Cytochrome P450 2C9 (Homo sapiens, UniProt P11712); experiment: Drug metabolism assessed as human recombinant CYP2C9-mediated metabolite formation by measuring parent compound remaining at 5 uM in presence of NADPH after 30 mins by LC-MS/MS analysis; assay type: ADME; settings: recombinant enzyme, 0.5 h
In short: (§1)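 Substrate at 5 μM final in 100 mM potassium phosphate, pH 7.4, incubated with human liver microsomes or baculovirus-expressed recombinant CYP3A4, 2D6 or 2C9. Reaction started with 1 mM NADPH and run 0, 15 and 30 min at 37 °C. Stopped with ice-cold acetonitrile containing labetalol internal standard, then centrifuged. Supernatant analysed by LC-MS/MS on a C18 column at 40 °C. Blank was enzyme without substrate.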

Cytochrome P450 2C9 [2] = biological target: T1, Cytochrome P450 2C9; experiment: Drug metabolism assessed as human recombinant CYP2C9-mediated formation of N-(6-ethoxy-5-(2-methoxyphenoxy)-2,2'-bipyrimidin-4-yl)-4-(1-hydroxy-2-methylpropan-2-yl)benzenesulfonamide at 5 uM in presence of NADPH after 30 mins by LC-MS/MS analysissss; assay type: ADME; settings: recombinant enzyme, 0.5 h; in short: as §1
[3] = Metabolic stability in human liver microsomes assessed as parent compound remaining at 5 uM in presence of NADPH after 30 mins by LC-MS/MS analysis; assay type: ADME; settings: read-out: Stability
In short: (§2)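 Pooled human liver microsomes in 100 mM potassium phosphate, pH 7.4, with test compound at 5 μM final. Reaction started with 1 mM NADPH (final) and run at 37 °C in a shaking water bath for 0, 15 and 30 min. Stopped with an equal volume of ice-cold acetonitrile containing 0.6 μM labetalol as internal standard. Protein was spun out and the supernatant analysed by LC-MS/MS. Blank had no compound.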

Cytochrome P450 2D6 = Cytochrome P450 2D6 (Homo sapiens, UniProt P10635); experiment: Drug metabolism assessed as human recombinant CYP2D6-mediated metabolite formation by measuring parent compound remaining at 5 uM in presence of NADPH after 30 mins by LC-MS/MS analysis; assay type: ADME; settings: recombinant enzyme, 0.5 h; in short: as §1
Cytochrome P450 2D6, sequence (P10635 whole entry): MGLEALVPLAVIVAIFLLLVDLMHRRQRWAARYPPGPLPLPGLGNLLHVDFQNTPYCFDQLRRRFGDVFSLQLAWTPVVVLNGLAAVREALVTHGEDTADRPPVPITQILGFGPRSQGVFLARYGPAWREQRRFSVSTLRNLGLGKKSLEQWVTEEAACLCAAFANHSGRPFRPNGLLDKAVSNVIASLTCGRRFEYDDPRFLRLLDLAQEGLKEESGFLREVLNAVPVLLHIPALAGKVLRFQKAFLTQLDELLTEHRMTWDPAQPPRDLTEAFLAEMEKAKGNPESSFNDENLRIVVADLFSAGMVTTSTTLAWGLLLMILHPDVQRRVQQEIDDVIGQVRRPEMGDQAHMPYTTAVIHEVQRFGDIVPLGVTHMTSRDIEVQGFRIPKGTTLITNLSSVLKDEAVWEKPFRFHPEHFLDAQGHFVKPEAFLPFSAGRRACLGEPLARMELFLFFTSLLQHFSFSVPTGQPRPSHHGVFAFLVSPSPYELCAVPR

Cytochrome P450 3A4 [4] = biological target: T2, Cytochrome P450 3A4 (Homo sapiens, UniProt P08684); experiment: Drug metabolism assessed as human recombinant CYP3A4-mediated formation of N-(6-ethoxy-5-(2-methoxyphenoxy)-2,2'-bipyrimidin-4-yl)-4-(1-hydroxy-2-methylpropan-2-yl)benzenesulfonamide at 5 uM in presence of NADPH after 30 mins by LC-MS/MS analysissss; assay type: ADME; settings: recombinant enzyme, 0.5 h; in short: as §1
T2 sequence (P08684 whole entry): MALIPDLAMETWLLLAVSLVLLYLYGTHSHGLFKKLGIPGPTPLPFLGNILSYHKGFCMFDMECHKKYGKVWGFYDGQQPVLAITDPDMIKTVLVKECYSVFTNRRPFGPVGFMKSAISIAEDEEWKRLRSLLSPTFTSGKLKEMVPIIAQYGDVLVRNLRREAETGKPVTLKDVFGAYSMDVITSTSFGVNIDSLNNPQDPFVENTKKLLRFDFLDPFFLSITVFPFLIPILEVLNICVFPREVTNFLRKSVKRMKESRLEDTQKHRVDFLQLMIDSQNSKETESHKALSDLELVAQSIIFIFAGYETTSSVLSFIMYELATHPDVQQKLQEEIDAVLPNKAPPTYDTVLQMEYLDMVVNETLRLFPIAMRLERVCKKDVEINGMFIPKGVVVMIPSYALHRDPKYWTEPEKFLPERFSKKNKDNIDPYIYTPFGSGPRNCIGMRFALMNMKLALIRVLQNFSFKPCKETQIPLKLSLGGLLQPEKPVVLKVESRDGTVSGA

[5] = Drug metabolism in human liver microsomes assessed as formation of N-(6-ethoxy-5-(2-methoxyphenoxy)-2,2'-bipyrimidin-4-yl)-4-(1-hydroxy-2-methylpropan-2-yl)benzenesulfonamide at 5 uM in presence of NADPH after 30 mins by LC-MS/MS analysissss; assay type: ADME; settings: 0.5 h; in short: as §2
[6] = Retention time of the compound; assay type: physicochemical
Cytochrome P450 3A4 [7] = biological target: T2, Cytochrome P450 3A4; experiment: Drug metabolism assessed as human recombinant CYP3A4-mediated metabolite formation by measuring parent compound remaining at 5 uM in presence of NADPH after 30 mins by LC-MS/MS analysis; assay type: ADME; settings: recombinant enzyme, 0.5 h; in short: as §1
Cytochrome P450 3A4 [8] = biological target: T2, Cytochrome P450 3A4; experiment: Drug level assessed as human recombinant CYP3A4-mediated compound formation treated with 4-(1,1,1,3,3,3-Hexafluoro-2-methoxypropan-2-yl)-N-(6-(2-hydroxyethoxy)-5-(2-methoxyphenoxy)-2,2'-bipyrimidin-4-yl)benzenesulfonamide at 5 uM in presence of NADPH after 30 mins by LC-MS/MS analysis; assay type: ADME; settings: recombinant enzyme, 0.5 h; in short: as §1
[9] = Drug level in human liver microsomes treated with 4-(1,1,1,3,3,3-Hexafluoro-2-methoxypropan-2-yl)-N-(6-(2-hydroxyethoxy)-5-(2-methoxyphenoxy)-2,2'-bipyrimidin-4-yl)benzenesulfonamide at 5 uM in presence of NADPH after 30 mins by LC-MS/MS analysis; assay type: ADME; settings: 0.5 h; in short: as §1
[10] = biological target: T3, Endothelin receptor type B (Homo sapiens) (UniProt P24530); experiment: Antagonist activity at human recombinant ETB expressed in CHOK1 cells assessed as inhibition of endothelin-1-mediated Ca2+ mobilization at 10 nM by fluorimetric method relative to control; assay type: functional, cell-based; settings: CHO-K1
T3 sequence (whole entry): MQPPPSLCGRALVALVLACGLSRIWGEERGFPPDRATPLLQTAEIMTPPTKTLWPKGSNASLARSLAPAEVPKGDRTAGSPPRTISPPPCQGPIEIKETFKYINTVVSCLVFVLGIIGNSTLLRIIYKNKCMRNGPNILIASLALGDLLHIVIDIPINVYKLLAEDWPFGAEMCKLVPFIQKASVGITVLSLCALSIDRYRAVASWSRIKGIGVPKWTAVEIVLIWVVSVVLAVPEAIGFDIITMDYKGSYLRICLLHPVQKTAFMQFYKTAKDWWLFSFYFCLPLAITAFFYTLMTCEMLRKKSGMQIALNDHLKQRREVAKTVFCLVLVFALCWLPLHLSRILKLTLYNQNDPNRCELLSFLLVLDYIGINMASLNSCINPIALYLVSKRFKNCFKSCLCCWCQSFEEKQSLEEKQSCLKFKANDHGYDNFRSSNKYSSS
In short: (§3)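 ETB functional assay run by Cerep in human recombinant CHO-k1 cells at 22 °C with fluorimetric read-out. Test solutions were 1, 10, 100 and 1000 nM. Agonist response is given as % of the control response to 100 nM endothelin-1. For antagonist mode, inhibition is given as % of the control endothelin-1 agonist response, with BQ-788 as reference antagonist.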

[11] = Cytotoxicity against CHOK1 cells assessed as decrease in cell viability after 24 hrs by MTT assay; assay type: toxicity, cell-based, Cricetulus griseus; settings: Chinese hamster, CHO-K1 cells
In short: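 CHO-k1 cells grown in phenol-red-free DMEM/F-12 with 10% FBS, seeded at 20,000 cells/well and allowed to attach overnight. Exposure was 24 h to 0.1–200 μM, with DMSO as vehicle control. MTT at 1 mg/mL for 3 h at 37 °C, formazan dissolved in DMSO, absorbance read at 570 nm. Data given as % OD of vehicle control; IC50 taken from dose–response curve fits.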

[12] = biological target: T4, Endothelin-1 receptor (Homo sapiens) (UniProt P25101); experiment: Antagonist activity at ETA receptor in human SKNMC cells assessed as inhibition of endothelin-1-mediated Ca2+ mobilization at 1 nM by fluorimetric method relative to control; assay type: functional, cell-based; settings: SK-N-MC
T4 sequence (whole entry): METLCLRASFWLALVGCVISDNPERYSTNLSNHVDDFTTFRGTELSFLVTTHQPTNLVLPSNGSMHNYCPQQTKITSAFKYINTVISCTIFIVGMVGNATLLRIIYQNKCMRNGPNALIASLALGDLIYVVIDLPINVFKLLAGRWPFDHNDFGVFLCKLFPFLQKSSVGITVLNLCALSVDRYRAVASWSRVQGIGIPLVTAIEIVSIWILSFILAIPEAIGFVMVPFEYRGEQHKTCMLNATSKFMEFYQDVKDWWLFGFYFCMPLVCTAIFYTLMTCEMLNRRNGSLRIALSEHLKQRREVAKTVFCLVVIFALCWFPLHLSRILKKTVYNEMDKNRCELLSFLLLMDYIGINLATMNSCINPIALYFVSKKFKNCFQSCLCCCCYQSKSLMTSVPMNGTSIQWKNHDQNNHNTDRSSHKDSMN
In short: (§4)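 ETA functional assay run by Cerep in human neuroblastoma SK-N-MC cells at 22 °C with fluorimetric read-out. Test solutions were 1, 10, 100 and 1000 nM. Agonist response is given as % of the control response to 100 nM endothelin-1. For antagonist mode, inhibition is given as % of the control endothelin-1 agonist response, with BQ-123 as reference antagonist.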

[13] = biological target: T3, Endothelin receptor type B (Homo sapiens); experiment: Antagonist activity at human recombinant ETB expressed in CHOK1 cells assessed as inhibition of endothelin-1-mediated Ca2+ mobilization at 100 nM by fluorimetric method relative to control; assay type: functional, cell-based; settings: CHO-K1; in short: as §3
[14] = biological target: T4, Endothelin-1 receptor (Homo sapiens); experiment: Agonist activity at ETA receptor in human SKNMC cells assessed as induction of Ca2+ mobilization at 100 nM by fluorimetric method relative to control; assay type: functional, cell-based; settings: SK-N-MC; in short: as §4
[15] = biological target: T3, Endothelin receptor type B (Homo sapiens); experiment: Agonist activity at human recombinant ETB receptor expressed in CHOK1 cells assessed as induction of Ca2+ mobilization at 1 nM by fluorimetric method relative to control; assay type: functional, cell-based; settings: CHO-K1; in short: as §3
[16] = biological target: T3, Endothelin receptor type B (Homo sapiens); experiment: Agonist activity at human recombinant ETB receptor expressed in CHOK1 cells assessed as induction of Ca2+ mobilization at 100 nM by fluorimetric method relative to control; assay type: functional, cell-based; settings: CHO-K1; in short: as §3
[17] = biological target: T3, Endothelin receptor type B (Homo sapiens); experiment: Antagonist activity at human recombinant ETB expressed in CHOK1 cells assessed as inhibition of endothelin-1-mediated Ca2+ mobilization at 1 nM by fluorimetric method relative to control; assay type: functional, cell-based; settings: CHO-K1; in short: as §3
[18] = biological target: T4, Endothelin-1 receptor (Homo sapiens); experiment: Antagonist activity at ETA receptor in human SKNMC cells assessed as inhibition of endothelin-1-mediated Ca2+ mobilization at 100 nM by fluorimetric method relative to control; assay type: functional, cell-based; settings: SK-N-MC; in short: as §4
[19] = biological target: T3, Endothelin receptor type B (Homo sapiens); experiment: Agonist activity at human recombinant ETB receptor expressed in CHOK1 cells assessed as induction of Ca2+ mobilization at 10 nM by fluorimetric method relative to control; assay type: functional, cell-based; settings: CHO-K1; in short: as §3
[20] = biological target: T4, Endothelin-1 receptor (Homo sapiens); experiment: Agonist activity at ETA receptor in human SKNMC cells assessed as induction of Ca2+ mobilization at 10 nM by fluorimetric method relative to control; assay type: functional, cell-based; settings: SK-N-MC; in short: as §4
[21] = Drug metabolism in human liver microsomes assessed as formation of 4-(1,1,1,3,3,3-hexafluoro-2-hydroxypropan-2-yl)-N-(6-(2-hydroxyethoxy)-5-(2-hydroxyphenoxy)-2,2'-bipyrimidin-4-yl)benzenesulfonamide at 5 uM in presence of NADPH after 30 mins by LC-MS/MS analysis; assay type: ADME; settings: 0.5 h; in short: as §1
Cytochrome P450 3A4 [22] = biological target: T2, Cytochrome P450 3A4; experiment: Drug metabolism assessed as human recombinant CYP3A4-mediated formation of 4-(1,1,1,3,3,3-hexafluoro-2-hydroxypropan-2-yl)-N-(6-(2-hydroxyethoxy)-5-(2-hydroxyphenoxy)-2,2'-bipyrimidin-4-yl)benzenesulfonamide at 5 uM in presence of NADPH after 30 mins by LC-MS/MS analysis; assay type: ADME; settings: recombinant enzyme, 0.5 h; in short: as §1
[23] = biological target: T4, Endothelin-1 receptor (Homo sapiens); experiment: Agonist activity at ETA receptor in human SKNMC cells assessed as induction of Ca2+ mobilization at 1 nM by fluorimetric method relative to control; assay type: functional, cell-based; settings: SK-N-MC; in short: as §4
[24] = biological target: T4, Endothelin-1 receptor (Homo sapiens); experiment: Antagonist activity at ETA receptor in human SKNMC cells assessed as inhibition of endothelin-1-mediated Ca2+ mobilization at 10 nM by fluorimetric method relative to control; assay type: functional, cell-based; settings: SK-N-MC; in short: as §4
[25] = Drug level in human liver microsomes treated with 4-(1,1,1,3,3,3-Hexafluoro-2-hydroxypropan-2-yl)-N-(6-(2-hydroxyethoxy)-5-(2-methoxyphenoxy)-2,2'-bipyrimidin-4-yl)benzenesulfonamide at 5 uM in presence of NADPH after 30 mins by LC-MS/MS analysis; assay type: ADME; settings: 0.5 h; in short: as §1
Cytochrome P450 3A4 [26] = biological target: T2, Cytochrome P450 3A4; experiment: Drug level assessed as human recombinant CYP3A4-mediated compound formation treated with 4-(1,1,1,3,3,3-Hexafluoro-2-hydroxypropan-2-yl)-N-(6-(2-hydroxyethoxy)-5-(2-methoxyphenoxy)-2,2'-bipyrimidin-4-yl)benzenesulfonamide at 5 uM in presence of NADPH after 30 mins by LC-MS/MS analysis; assay type: ADME; settings: recombinant enzyme, 0.5 h; in short: as §1

T1 sequence (P11712 whole entry): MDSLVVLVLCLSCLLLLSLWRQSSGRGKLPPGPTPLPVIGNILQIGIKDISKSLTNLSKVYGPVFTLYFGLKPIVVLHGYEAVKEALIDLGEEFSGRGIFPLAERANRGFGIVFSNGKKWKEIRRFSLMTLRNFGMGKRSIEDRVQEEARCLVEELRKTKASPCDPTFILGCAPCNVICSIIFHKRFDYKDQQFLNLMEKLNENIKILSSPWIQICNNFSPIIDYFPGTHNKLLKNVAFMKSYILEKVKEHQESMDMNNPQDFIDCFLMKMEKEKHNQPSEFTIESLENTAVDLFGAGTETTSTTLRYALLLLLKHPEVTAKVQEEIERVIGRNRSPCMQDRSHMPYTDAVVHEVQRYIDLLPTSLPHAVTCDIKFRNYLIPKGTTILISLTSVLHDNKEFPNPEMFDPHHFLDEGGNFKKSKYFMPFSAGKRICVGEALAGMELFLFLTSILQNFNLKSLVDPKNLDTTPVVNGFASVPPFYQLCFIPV

SMILES: CCOc1nc(-c2ncccn2)nc(NS(=O)(=O)c2ccc(C(C)(C)C)cc2)c1Oc1ccccc1OC
- Stability (Cytochrome P450 2C9 [1]): 99%
- Drug metabolism (Cytochrome P450 2C9 [2]): Metabolite_Detected
- remaining at 0.5 h, 5 µM [3]: 68.5%
- Stability (Cytochrome P450 2D6): > 99%
- Drug metabolism (Cytochrome P450 3A4 [4]): Metabolite_Detected
- Drug metabolism [5]: Metabolite_Detected
- Retention_time [6]: 5.96 min
- Stability (Cytochrome P450 3A4 [7]): 15%

SMILES: COC(c1ccc(S(=O)(=O)Nc2nc(-c3ncccn3)nc(OCCO)c2Oc2ccccc2O)cc1)(C(F)(F)F)C(F)(F)F
- Drug metabolism (Cytochrome P450 3A4 [8]): Metabolite_Detected
- Drug metabolism [9]: Metabolite_Detected
- Retention_time [6]: 5.14 min

SMILES: COc1ccccc1Oc1c(NS(=O)(=O)c2ccc(C(O)(C(F)(F)F)C(F)(F)F)cc2)nc(-c2ncccn2)nc1OCCO
- Drug metabolism (Cytochrome P450 3A4 [8]): Metabolite_Detected
- inhibition [10]: 11%
- IC50 at 24 h [11]: > 200 µM
- inhibition [12]: -9%
- inhibition [13]: 14%
- Activity [14]: 0%
- Drug metabolism [9]: Metabolite_Detected
- Stability (Cytochrome P450 2C9 [1]): 100%
- Activity [15]: -1%
- Activity [16]: -1%
- inhibition [17]: 12%
- inhibition [18]: -7%
- Activity [19]: -1%
- remaining at 0.5 h, 5 µM [3]: 90.1%
- Activity [20]: 0%
- Stability (Cytochrome P450 2D6): > 99%
- Drug metabolism [21]: Metabolite_Detected
- Drug metabolism (Cytochrome P450 3A4 [22]): Metabolite_Detected
- Retention_time [6]: 4.72 min
- Stability (Cytochrome P450 3A4 [7]): 72.8%
- Activity [23]: 0%
- inhibition [24]: -5%

SMILES: O=S(=O)(Nc1nc(-c2ncccn2)nc(OCCO)c1Oc1ccccc1O)c1ccc(C(O)(C(F)(F)F)C(F)(F)F)cc1
- Drug metabolism [25]: Metabolite_Detected
- Retention_time [6]: 4.39 min
- Drug metabolism (Cytochrome P450 3A4 [26]): Metabolite_Detected
